RAD54 branch: RAD54 (human) branch migration inhibition; 360,000 tested, 0.14% active; inhibition, % at 10.4 µM; AID 602329; RAD54 Holliday junction branch migration, FAM/BHQ fluorescence;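 active means mean normalized replicate activity at least 40 and at least half of replicates scoring 40 or more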;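 further: 0% = median of neutral control wells and 100% = median of positive control wells; inhibitors cause a drop in the FAM fluorescence signal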
Target sequence (Q92698 whole entry, looked up): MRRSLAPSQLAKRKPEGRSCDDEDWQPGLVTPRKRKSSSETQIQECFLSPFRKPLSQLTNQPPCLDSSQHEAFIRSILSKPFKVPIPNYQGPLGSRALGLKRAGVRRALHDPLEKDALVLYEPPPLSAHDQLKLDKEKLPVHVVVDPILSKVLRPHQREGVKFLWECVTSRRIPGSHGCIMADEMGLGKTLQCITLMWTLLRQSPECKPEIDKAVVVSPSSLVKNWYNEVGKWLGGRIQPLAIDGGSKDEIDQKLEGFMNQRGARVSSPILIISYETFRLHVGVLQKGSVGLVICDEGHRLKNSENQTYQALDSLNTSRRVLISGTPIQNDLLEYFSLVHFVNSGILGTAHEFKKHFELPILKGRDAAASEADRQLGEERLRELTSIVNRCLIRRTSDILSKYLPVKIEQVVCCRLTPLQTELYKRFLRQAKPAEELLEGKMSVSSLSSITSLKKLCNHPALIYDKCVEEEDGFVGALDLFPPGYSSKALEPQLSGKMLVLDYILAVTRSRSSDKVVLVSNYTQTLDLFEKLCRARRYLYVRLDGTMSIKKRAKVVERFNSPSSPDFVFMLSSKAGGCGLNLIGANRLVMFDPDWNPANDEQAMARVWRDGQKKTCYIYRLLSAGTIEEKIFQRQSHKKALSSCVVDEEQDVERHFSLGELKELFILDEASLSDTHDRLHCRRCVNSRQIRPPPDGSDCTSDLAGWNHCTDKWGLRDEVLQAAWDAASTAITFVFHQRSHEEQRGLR
Apaf-1 inh: human Apaf-1 inhibition | reconstituted apoptosome caspase-3 activity, DEVD-Rh110 fluorescence | inhibition, % at 20 µM | 330,000 tested, 0.71% active; active means inhibition of at least 40% at 20 µM;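 further: plate controls were DMSO wells for no effect and DEVD-CHO caspase inhibitor wells for full effect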
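Medium: Hepes buffer, pH 7.5 / System: biochemical Apaf-1 apoptosome reconstitution / Measured by: Rh110 fluorescence, excitation 480 nm, emission 540 nm / Times: compound with Apaf-1, dATP, procaspase-3 30 min, then 50 min reaction, room temperature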
Neddyl block: cullin neddylation inhibition. AID 651699. TR-FRET cullin neddylation, biochemical. 360,000 tested, 0.58% active. calls only at 25 µM. P61081+Q13564; in the data active means inhibition above about 36%
DNA FID counter: counter-screen for HCV NS3 helicase inhibitors: DNA intercalator displacement. DNA fluorescent intercalator displacement, fluorescence. inhibition, % at 7.9 µM. 290,000 tested, 0.17% active; in the data active means inhibition above about 37%;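 further: 0% = vehicle and 100% = reference compound; higher means more ethidium bromide displaced from hairpin DNA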
RAD52 anneal inh: RAD52 (human) annealing inhibition; P43351; recombinant RAD52 DNA annealing, FRET fluorescence; inhibition, % at 18.7 µM; 360,000 tested, 0.46% active;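 active means every replicate showing at least 50% inhibition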
UBC13 polyUb: blocks human UBC13 polyubiquitin chain formation | P61088 | TR-FRET | inhibition, % at 20 µM | 330,000 tested, 0.47% active | AID 485273; in the data active means inhibition above about 45%, passing the limit was not always enough
Apaf-1 inh conf2: confirmation of Apaf-1 inhibitors | shares compounds with Apaf-1 inh | reconstituted apoptosome, caspase-3 DEVD-Rh110 fluorescence | inhibition, % at 20 µM | 1,800 tested, 25% active;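 active means mean inhibition of at least 40% at 20 µM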;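 further: plate controls were DMSO wells for no effect and DEVD-CHO caspase inhibitor control wells for full effect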
Rh110 interf inh: Rh110 signal interference in Apaf-1 inhibitor counter-screen. Rh110 fluorescence interference, quenched caspase reaction. 1,800 tested, under 10 active. shares compounds with Apaf-1 inh. AID 504615. activation (fluorescence interference), % at 20 µM;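 active means signal rise of 40% or more at 20 µM, treated as a fluorescence artifact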
Apaf1 inh interf: counter-screen for Apaf-1 inhibitors: fluorescence interference, dose response | 460 tested, under 10 active | fluorescence interference counterscreen, Apaf-1 assay format | shares compounds with Apaf-1 inh | IC50, µM; call rule not given here
* marks the source's active call; other numbers are inactive results; i = inactive; · = no result given. Hits are enriched below; roughly 1.6% of the tested compounds scored in any of these assays.

SMILES | RAD54 branch | Apaf-1 inh | Neddyl block | DNA FID counter | RAD52 anneal inh | UBC13 polyUb | Apaf-1 inh conf2 | Rh110 interf inh | others
CCC(=O)N(C)C[C@H]1Oc2cc(C#CC3CCCC3)ccc2S(=O)(=O)N([C@H](C)CO)C[C@H]1C | -4 | · | · | · | -3 | · | · | ·
CC(=O)Nc1c(S(=O)(=O)c2ccccc2)c2nc3ccccc3nc2n1Cc1ccccc1 | -2 | 60* | · | -12 | · | 3 | 10 | -7
Nc1nonc1-n1nnc(C(=O)N/N=C/c2ccccc2Cl)c1CSc1ccccc1 | -5 | 7 | i | -4 | -8 | 1 | · | ·
C[C@@H]1CN([C@@H](C)CO)C(=O)Cc2cc(NC(=O)CCCCCC(=O)Nc3ccccc3N)ccc2O[C@@H]1CN(C)C(=O)Nc1ccc2c(c1)OCO2 | 0 | · | · | · | 0 | · | · | ·
Cc1ccc(S(=O)(=O)N2CC[C@@H]3[C@H]2c2cc(C#Cc4cccc(F)c4)ccc2N[C@@H]3CO)cc1 | 1 | · | · | · | -17 | · | · | ·
COc1ccc(CN=Cc2[nH]c3ccc(Br)c(Cl)c3c2O)cc1 | -7 | 45* | i | -1 | · | -71 | 41* | -1 | Apaf1 inh interf=>100
COc1cc(CNc2ccc(O)cc2)cc(Br)c1OCc1ccccc1F | -6 | 96* | i | 1 | · | 0 | 23 | 14
CC(=O)N1CCN(C(=S)NC(=O)C23CC4CC(CC(C4)C2)C3)CC1 | · | 48* | i | -6 | -7 | -6 | 3 | -8
CO[C@H]1CN(C)C(=O)c2cc(NC(=O)CC(F)(F)F)ccc2OC[C@@H](C)N(C(=O)C2CC2)C[C@@H]1C | · | · | · | · | -47 | · | · | ·
COc1ccc(OC)c(S(=O)(=O)Oc2ccc(N)c3ccccc23)c1 | -4 | 69* | i | · | -13 | -60 | 38 | 3
COc1ccc2ccccc2c1C1CC(=O)N2CN(Cc3ccco3)CSC2=C1C#N (stereo not given) | 8 | 52* | i | -44 | -5 | -6 | 32 | 8
Cc1ccc(-n2c(O)c(/C=N/Nc3ccc(S(=O)(=O)N4CCOCC4)cc3[N+](=O)[O-])c3ccccc3c2=O)c(C)c1 | · | 51* | i | -9 | -9 | -60 | 31 | 6
C[C@H]1CCCCO[C@H](CN(C)CC2CCCCC2)[C@@H](C)CN([C@@H](C)CO)C(=O)c2cc(NC(=O)c3ccncc3)ccc2O1 | 7 | · | · | · | 13 | · | · | ·
COc1ccc(-n2nc3ccc(N)cc3n2)cc1Cl | 4 | 95* | · | 0 | 7 | -9 | 55* | 9 | Apaf1 inh interf=>100
COc1ccc(-c2noc(-c3ccccc3-c3ccccc3)n2)cc1OC | -1 | 11 | i | -14 | · | -2 | · | ·
C[C@H](CO)N1C[C@H](C)[C@H](CN(C)CC2CC2)Oc2ccc(NC(=O)Cc3cn(C)c4ccccc34)cc2CC1=O | 13 | · | · | · | 1 | · | · | ·
Nc1ccc(Oc2ncccn2)cc1 | -4 | 44* | i | 1 | -11 | -7 | 52* | 8 | Apaf1 inh interf=>100
CN1CCN(c2ccc(S(=O)(=O)N3CCCCC3)cc2NC(=O)/C=C/c2ccc(Cl)c([N+](=O)[O-])c2)CC1 | -2 | 51* | i | · | 5 | 18 | 15 | 13
CC1=NN(c2ccc(C(=O)O)cc2)C(=O)/C1=C\c1ccc(OC(=O)c2cccs2)cc1 | · | 75* | i | -1 | 4 | -55 | 13 | 3
C/C=C/c1ccc([C@H]2[C@@H](CO)N(S(C)(=O)=O)[C@H]2CN(CCC)C(C)=O)cc1 | · | · | · | · | -12 | · | · | ·
COc1ccccc1NC(=O)N[C@@H]1CC[C@@H](CC(=O)N[C@@H](C)c2ccccc2)O[C@@H]1CO | 2 | · | · | · | 0 | · | · | ·
C[C@H](NC(=O)c1ccc(C(C)(C)C)cc1)C(=O)N1CCN(C/C=C/c2ccccc2)CC1 | -14 | 43* | i | · | -6 | 6 | 18 | 12
CCC(CC)c1nnc(NC(=O)CN2C(=O)c3ccccc3C2=O)s1 | · | 87* | i | -17 | 4 | 6 | 4 | -3
CCOC(=O)c1c(CN2CCOCC2)oc2ccc(OC)cc12 | -12 | -2 | i | -18 | · | 1 | · | ·
OC[C@H]1O[C@@H](n2cnc3c(Nc4ccccc4)ncnc32)[C@H](O)[C@@H]1O | 15 | -5 | i | -2 | -4 | 6 | · | ·
SMILES | RAD54 branch | Apaf-1 inh | Neddyl block | DNA FID counter | RAD52 anneal inh | UBC13 polyUb | Apaf-1 inh conf2 | Rh110 interf inh | others
C[C@H](NC(=O)C[C@H]1CC[C@H]2[C@@H](COC[C@@H](O)CN2C)O1)c1ccccc1 | -1 | · | · | · | -1 | · | · | ·
Cc1ccc(SC2=C(Sc3ccc(C)cc3)C(=O)c3ccccc3C2=O)cc1 | -18 | 64* | i | 6 | -7 | -29 | 32 | 7
COc1ccc2c3c(n(C)c2c1)[C@@H](CO)N(C(=O)Nc1ccc(F)cc1)CC31CCN(C(=O)Cc2ccncc2)CC1 | · | · | · | · | 11 | · | · | ·
O=C(Cc1ccccc1)N[C@@H]1CC[C@H](CC(=O)N2CCCCC2)O[C@H]1CO | -9 | · | · | · | 1 | · | · | ·
COc1ccc2nc3cccc(OC)c3nc2c1 | 7 | 97* | i | 5 | -12 | -55 | 27 | 1
CCCN1C(=O)/C(=C/c2cc(C)n(C)c2C)SC1=Nc1ccc(OC)cc1 | 0 | 41* | i | -16 | · | -14 | 19 | 9
O=C1c2ccccc2[C@@H]2C[C@@H](O)[C@H](Nc3cccc4ccccc34)CCN12 | 4 | 53* | i | · | -17 | · | 28 | 8
N#Cc1c(NC(=O)c2ccc(Br)o2)n(-c2ccccc2)c2nc3ccccc3nc12 | -1 | 96* | · | -17 | -37 | -28 | 87* | -3 | Apaf1 inh interf=>100
CCN1CCN(C2=C(NS(=O)(=O)c3ccc(NC(C)=O)cc3)C(=O)c3ccccc3C2=O)CC1 | -3 | 74* | i | 11 | -16 | -77 | 32 | 2
CN(C(=O)Nc1ccccc1)C1CCS(=O)(=O)C1 (stereo not given) | -3 | -9 | i | 4 | · | 4 | · | ·
CCC(C)NCCOCCOc1ccc(Cl)c(C)c1C (stereo not given) | · | -3 | i | 17 | 13 | -4 | · | ·
CCNC(=O)Oc1ccc[nH]c1=O | -10 | 42* | i | 2 | -19 | -38 | 3 | 1
COCCNC(=O)C[C@@H]1C[C@H]2c3cc(NC(=O)NC4CCCC4)ccc3O[C@H]2[C@@H](CO)O1 | 14 | · | · | · | -13 | · | · | ·
Cc1cc(N)ccc1-n1nc2ccccc2n1 | · | -6 | i | · | -44 | 14 | · | ·
C[C@H]1CN([C@@H](C)CO)C(=O)c2cc(C#CCN(C)C)cnc2O[C@H]1CN(C)C(=O)Cc1cccnc1 | 6 | · | · | · | -17 | · | · | ·
COCC(=O)Nc1ccc2c(c1)C(=O)N(C)C[C@@H](OC)[C@H](C)CN(C(=O)c1cnccn1)[C@H](C)CO2 | -3 | · | · | · | 0 | · | · | ·

Screens as filed in PubChem.
